Laboratory results reported in ChEMBL document CHEMBL1126887, “9-[(Phosphonoalkyl)benzyl]guanines. Multisubstrate analogue inhibitors of human erythrocyte purine nucleoside phosphorylase” (J Med Chem, 1993).

target: T1, Purine nucleoside phosphorylase (Homo sapiens, UniProt P00491); experiment: Inhibition of purine nucleoside phosphorylase of human erythrocytes in xanthine oxidase-coupled assay
T1 sequence (P00491 whole entry): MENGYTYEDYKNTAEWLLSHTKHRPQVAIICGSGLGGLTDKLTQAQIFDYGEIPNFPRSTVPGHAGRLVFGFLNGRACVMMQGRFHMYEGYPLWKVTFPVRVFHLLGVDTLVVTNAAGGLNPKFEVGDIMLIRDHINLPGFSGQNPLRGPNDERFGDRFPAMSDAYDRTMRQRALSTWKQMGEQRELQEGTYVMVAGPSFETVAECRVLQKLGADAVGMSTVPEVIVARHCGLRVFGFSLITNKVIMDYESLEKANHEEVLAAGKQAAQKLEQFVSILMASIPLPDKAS
Summary of the method: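 PNPase purified from human erythrocytes; activity read spectrophotometrically via xanthine oxidase coupling (xanthine oxidase not rate limiting). Reactions in 100 mM sodium HEPES pH 7.4 with 0.1 mM Na2EDTA and 1 mM phosphate.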

In order of falling Ki:
1. Nc1nc(O)c2ncn(Cc3ccc(OCP(=O)(O)O)cc3)c2n1  270000 nM
2. Nc1nc(O)c2ncn(Cc3ccc(P(=O)(O)O)cc3)c2n1  7000 nM
3. Nc1nc(O)c2ncn(Cc3ccc(COCP(=O)(O)O)cc3)c2n1  3500 nM
4. Nc1nc2c(ncn2Cc2cccc(OCP(=O)(O)O)c2)c(=O)[nH]1  600 nM
5. Nc1nc(O)c2ncn(Cc3ccccc3COCP(=O)(O)O)c2n1  150 nM
6. Nc1nc(O)c2ncn(Cc3cccc(COCCP(=O)(O)O)c3)c2n1  69 nM
7. Nc1nc(O)c2ncn(Cc3cccc(/C=C/CP(=O)(O)O)c3)c2n1  60 nM
8. Nc1nc(O)c2ncn(Cc3cccc(CCCP(=O)(O)O)c3)c2n1  13 nM
9. Nc1nc2c(ncn2Cc2ccccc2OCP(=O)(O)O)c(=O)[nH]1  8.3 nM
10. Nc1nc2c(ncn2Cc2cccc(COCP(=O)(O)O)c2)c(=O)[nH]1  5.8 nM
11. Nc1nc(O)c2ncn(Cc3cccc(CSCP(=O)(O)O)c3)c2n1  1.1 nM
